The entries come from a sample that favours hits as a whole.
KDM4C inh: blocks human GASC-1 (KDM4C) demethylase activity; Q9H3R0; GST-KDM4C 2-372, H3K9me3 peptide, LANCE TR-FRET; inhibition, % at 12.5 µM; 96,000 compounds, 0.15% hits;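 active = mean replicate inhibition above about 25%, with at least 55% of replicates also reaching it, limit read from the data, passing the limit was not always enough; inconclusive = only one of those two conditions met; inactive = neither condition met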
Target sequence (Q9H3R0 2-372 limits assumed): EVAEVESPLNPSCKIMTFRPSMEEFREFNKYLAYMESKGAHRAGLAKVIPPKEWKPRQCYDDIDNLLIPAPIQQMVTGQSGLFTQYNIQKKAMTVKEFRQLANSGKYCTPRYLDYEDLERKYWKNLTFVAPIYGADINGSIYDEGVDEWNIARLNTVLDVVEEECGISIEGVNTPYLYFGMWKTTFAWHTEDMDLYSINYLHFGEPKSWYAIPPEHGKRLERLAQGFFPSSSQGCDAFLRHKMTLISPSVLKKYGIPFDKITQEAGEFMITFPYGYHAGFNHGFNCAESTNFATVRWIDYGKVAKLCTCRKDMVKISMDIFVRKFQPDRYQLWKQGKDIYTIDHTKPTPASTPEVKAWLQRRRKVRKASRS
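Material: GST-tagged GASC-1 (JMJD2C) catalytic fragment, aa 2-372 / Quantity: enzyme final amount 10 nM / Medium: HEPES buffer, pH 7.5, plus ascorbate / Doses: one test concentration per compound / Incubation: 30 min reaction, 60 min detection, RT / Measured by: LANCE TR-FRET / Read-out: inhibition from TR-FRET ratio decrease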
IDH1 mut inh: inhibitors of human IDH1 R132H. inhibition, % at 10 µM. IDH1 R132H reductase, diaphorase/resazurin fluorescence, 60 min. 70,000 compounds, 0.18% hits. O75874; in the data active = inhibition above about 34%; inconclusive = no clear call, values can overlap the other calls; inactive = below about 11%;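 note: 0% = DMSO and 100% = no enzyme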
T cruzi growth-1: T. cruzi proliferation inhibition | T. cruzi beta-gal in NIH3T3, GalScreen luminescence, 90 h | inhibition, % at 8.34 µM | 77,000 compounds, 5.9% hits | AID 624255;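 active = mean inhibition above about 93%, with at least 55% of replicates each passing it, limit read from the data, passing the limit was not always enough; inconclusive = only one of those two conditions holds; inactive = neither condition holds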
T cruzi growth-2: blocks T. cruzi growth in NIH3T3 host cells. shares compounds with T cruzi growth-1. T. cruzi beta-gal in NIH3T3, GalScreen luminescence, 90 h. 5,600 compounds, 72% hits. AID 651739. inhibition, % at 8.35 µM;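 active = mean replicate inhibition above about 95% and at least 55% of replicates individually reaching it, limit read from the data; inconclusive = only one of the two criteria is met; inactive = neither criterion is met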
T cruzi growth-3: blocks T. cruzi growth in NIH3T3 host cells; shares compounds with T cruzi growth-1; T. cruzi beta-gal in NIH3T3, GalScreen luminescence, 90 h; inhibition, % at 2.09 µM; 5,600 compounds, 21% hits;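 active = mean inhibition above about 95%, with at least 55% of replicates also reaching it, limit read from the data; inconclusive = meets just one of the two conditions; inactive = meets neither condition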;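 note: plate controls were neutral control median for no effect and positive control median for full effect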
3T3 cytotox: NIH/3T3 (mouse) viability loss; cytotoxicity (signal decrease), % at 8.35 µM; shares compounds with T cruzi growth-1; 5,600 compounds, 14% hits; NIH/3T3 viability, CellTiter-Glo ATP luminescence, 90 h;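 active = mean signal decrease across replicates above about 35% based on untreated-well scatter, with enough replicates individually passing, limit read from the data; inconclusive = no rule stated though some were filed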;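 note: 0% = median of neutral control wells and 100% = median of positive control wells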
3T3 cytotox 2: NIH/3T3 (mouse) viability loss | AID 651744 | NIH/3T3 viability, CellTiter-Glo ATP luminescence, 90 h | inhibition, % at 24.9 µM | 5,600 compounds, 56% hits | shares compounds with T cruzi growth-1;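 active = mean loss of cell viability signal at or above a set limit, and enough replicates individually reaching it; inconclusive = meets only the mean limit or only the replicate share; inactive = meets neither condition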;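 note: 0% = median of neutral control wells and 100% = median of positive control wells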
* hit, by the source's call; ? = inconclusive; nt = not tested or not shown.

SMILES	KDM4C inh	IDH1 mut inh	T cruzi growth-1	T cruzi growth-2	T cruzi growth-3	3T3 cytotox	3T3 cytotox 2
C[C@@H]1CN([C@@H](C)CO)C(=O)c2cc(NC(=O)Nc3cccc4ccccc34)ccc2O[C@@H]1CN(C)Cc1ccccc1	2	0	66	nt	nt	nt	nt
N#C[C@@H]1[C@@H](c2ccc(/C=C/c3ccccc3)cc2)[C@@H](CO)N1C(=O)C1CCCC1	0	nt	26	nt	nt	nt	nt
COC(=O)c1ccc(C)c(NC(=O)CN(c2ccc(F)cc2)S(C)(=O)=O)c1	nt	2	nt	nt	nt	nt	nt
CS(=O)(=O)N(CC(=O)Nc1cccnc1)c1cccc(F)c1	nt	1	nt	nt	nt	nt	nt
C[C@H]1CN([C@@H](C)CO)S(=O)(=O)c2ccc(Br)cc2O[C@H]1CN(C)Cc1ccncc1	1	2	83	nt	nt	nt	nt
C[C@H]1CN([C@@H](C)CO)S(=O)(=O)c2ccc(C#Cc3ccccc3)cc2O[C@@H]1CN(C)C(=O)Cc1ccccn1	-4	0	105*	105*	35	21	51*
COC(=O)c1ccccc1NC(=O)c1ccc(Cl)c(S(=O)(=O)Nc2ccccc2C)c1	nt	4	nt	nt	nt	nt	nt
O=C(O)CCCCCC(=O)N/N=C/c1cc(Br)cs1	nt	0	nt	nt	nt	nt	nt
C[C@@H]1CN([C@@H](C)CO)S(=O)(=O)c2ccc(/C=C/c3ccccc3)cc2O[C@H]1CN(C)Cc1cncnc1	-2	0	121*	112*	97*	54*	61*
COc1ccc(NC(=O)N(C)C[C@@H]2Oc3ccc(NC(=O)c4ccncc4)cc3CC(=O)N([C@H](C)CO)C[C@@H]2C)cc1	-1	nt	29	nt	nt	nt	nt
COC(=O)c1ccccc1NC(=O)c1cccc(NC(=O)COc2cc(C)c(Cl)c(C)c2)c1C	nt	0	nt	nt	nt	nt	nt
CCOC(=O)c1ccccc1NC(=O)COc1ccccc1C	nt	0	nt	nt	nt	nt	nt
COc1ccc(-c2nnc(SCC(=O)c3ccc(-c4ccccc4)cc3)o2)cc1OC	nt	0	nt	nt	nt	nt	nt
O=S(=O)(c1ccccc1)N1CCCCN2[C@@H](CO)[C@@H](c3ccc(C#Cc4ccccc4)cc3)[C@@H]2C1	-2	nt	70	nt	nt	nt	nt
O=C(CN1C2=NCCN2c2ccccc21)c1ccc(Cl)cc1Cl	nt	-4	nt	nt	nt	nt	nt
COC(=O)C[C@H]1C[C@@H]2c3cc(NC(=O)Nc4ccc(C(F)(F)F)cc4)ccc3O[C@@H]2[C@@H](CO)O1	-3	2	104*	108*	30	10	25*
Cc1ccccc1S(=O)(=O)N1CCCCN2[C@@H](CO)[C@H](c3ccc(-c4cncnc4)cc3)[C@@H]2C1	0	nt	117*	73	22	11	?
Cc1ccc(-c2ccc3c(c2)O[C@H](CN(C)Cc2ccncc2)[C@@H](C)CN([C@H](C)CO)S3(=O)=O)cc1	0	0	122*	99*	103*	75*	105*
CN1c2ccc(Br)cc2[C@H]2[C@H](CCN2S(=O)(=O)c2ccccc2F)[C@@H]1CO	1	nt	93*	107*	11	14	15
COc1ccc(CN(C)C[C@H]2OCCCC[C@@H](C)Oc3ccc(NS(=O)(=O)c4ccc(Cl)cc4)cc3C(=O)N([C@H](C)CO)C[C@@H]2C)cc1	6	nt	44	nt	nt	nt	nt
C[C@@H]1CN([C@@H](C)CO)C(=O)c2cc(/C=C/c3ccccc3)cnc2O[C@H]1CN(C)Cc1ccc2c(c1)OCO2	0	3	111*	101*	108*	58*	102*
O=C(C1CCC1)N1CCCCN2[C@@H](CO)[C@H](c3ccc(-c4ccncc4)cc3)[C@@H]2C1	5	nt	?	102*	88	15	?
C[C@@H]1CN([C@@H](C)CO)C(=O)Cc2cc(NS(C)(=O)=O)ccc2O[C@H]1CN(C)Cc1ccc(-c2ccccc2)cc1	-2	-1	88	nt	nt	nt	nt
NC(=O)CCCc1c[nH]c2ccccc12	nt	0	nt	nt	nt	nt	nt
C=C1CC[C@H]2C(=C)CC[C@@]3(O)C(=C)C(=O)O[C@@H]3[C@@H]12	nt	0	nt	nt	nt	nt	nt
SMILES	KDM4C inh	IDH1 mut inh	T cruzi growth-1	T cruzi growth-2	T cruzi growth-3	3T3 cytotox	3T3 cytotox 2
COc1ccccc1CNC(=O)C[C@H]1C[C@H]2c3cc(NC(=O)Nc4ccc(C(F)(F)F)cc4)ccc3O[C@H]2[C@@H](CO)O1	0	0	123*	105*	65	-9	-2
COc1ccc(S(=O)(=O)N(C)C[C@@H]2Oc3ccc(NC(=O)Cn4cnnn4)cc3C(=O)N([C@H](C)CO)C[C@@H]2C)cc1	-1	-2	11	nt	nt	nt	nt
COc1ccc(S(=O)(=O)Nc2ccc3c(c2)C(=O)N([C@H](C)CO)C[C@H](C)[C@@H](CN(C)S(=O)(=O)c2ccc(Cl)cc2)OCCCC[C@@H](C)O3)cc1	0	1	101*	108*	28	6	36*
C[C@H]1CN([C@@H](C)CO)S(=O)(=O)c2ccc(-c3ccncc3)cc2O[C@@H]1CN(C)Cc1ccc(Oc2ccccc2)cc1	2	0	?	92	107*	86*	103*
COc1ccccc1CNc1nc2nc(C)cc(C)n2n1	nt	9	nt	nt	nt	nt	nt
CS(=O)(=O)N(CC(=O)Nc1ccc(Br)cc1)c1ccc2c(c1)OCCO2	nt	0	nt	nt	nt	nt	nt
CC(C(=O)Nc1cc(Cl)ccc1Oc1ccccc1)N(c1ccccc1)S(C)(=O)=O (stereo not given)	nt	0	nt	nt	nt	nt	nt
Nc1cccc(COc2ccc(/C=C/C(=O)NO)cc2)c1	nt	0	nt	nt	nt	nt	nt
Cc1ccc(S(=O)(=O)N(C)C[C@@H]2Oc3cc(C4=CCCC4)ccc3S(=O)(=O)N([C@H](C)CO)C[C@@H]2C)cc1	1	-37	nt	nt	nt	nt	nt
C[C@@H]1CCCCO[C@@H](CN(C)Cc2ccncc2)[C@H](C)CN([C@@H](C)CO)C(=O)c2cc(NC(=O)Cc3ccccc3)ccc2O1	1	nt	59	nt	nt	nt	nt
O=C(C1CCC1)N1CCCCN2[C@H](C1)[C@@H](c1ccc(-c3cccc(F)c3)cc1)[C@@H]2CO	nt	nt	29	nt	nt	nt	nt
O=C(C[C@@H]1CC[C@@H]2[C@H](COC[C@@H](O)CN2S(=O)(=O)c2cccc(F)c2)O1)Nc1ccc(-c2ccccc2)cc1	-1	nt	95	nt	nt	nt	nt
CN(C)CC#Cc1cccc(-c2nc(C(=O)NCCCN3CCOCC3)cc3c2[C@H](CCO)N(S(=O)C(C)(C)C)C3)c1 (stereo not given in full)	nt	nt	105*	85	63	-18	-5
CN1c2ccc(-c3cccc(C#N)c3)cc2[C@@H]2[C@@H](CCN2S(=O)(=O)c2ccc(F)cc2)[C@@H]1CO	-4	nt	105*	94	78	45*	22
C[C@@H]1CCCCO[C@@H](CN(C)Cc2ccccc2)[C@@H](C)CN([C@H](C)CO)C(=O)c2cc(NC(=O)Nc3cccc4ccccc34)ccc2O1	-3	0	nt	nt	nt	nt	nt

Compound activity: PubChem, Broad Institute
